Measured values published in ChEMBL document CHEMBL1141682, “Discovery of novel potent and selective dipeptide hepatitis C virus NS3/4A serine protease inhibitors” (Bioorg Med Chem Lett, 2008).

Columns and labels:
[1] = Inhibition of full length HCV NS3/4A protease; parameters: species or system Hepacivirus hominis
Procedure, shortened: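 Full-length recombinant genotype 1 NS3 protease was run with a truncated NS4A cofactor in a biochemical assay. Inhibition constants (Ki) are reported.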

Hepatitis C virus = test: Inhibition of HCV replication in human HuH7-Rep cells containing subgenomic bicistronic clone; assay type: functional, organism-based, Hepacivirus hominis; conditions: Huh-7
Procedure, shortened: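 Huh7 cells carried the subgenomic bicistronic replicon clone ET with a luciferase reporter. EC50 is the concentration that cut luciferase signal by 50% relative to untreated control.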

[2] = Metabolic stability in human liver microsomess after 15 mins at 5 uM; assay type: ADME, Microsome; conditions: liver microsomes
Procedure, shortened: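 Compound at 5 µM was incubated with human liver microsomes for 15 min at 37 °C. Stability is expressed as percent of compound metabolized.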

[3] = Tmax in Sprague-Dawley rat at 10 mg/kg, po; assay type: ADME, organism-based; parameters: dose 10 mg/kg, route oral; conditions: in vivo
Procedure, shortened: (§1)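 Male SD rats (n = 2 per route) got a single dose: 2 mg/kg IV in 20% hydroxypropyl-β-cyclodextrin, or 10 mg/kg oral in 50% PEG400 with 2.5% vitamin E-TPGS. Plasma was sampled out to 8 h. Heart and liver levels were taken at 8 h. Oral half-life was fitted over 2–8 h. Bioavailability compares oral against IV exposure.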

[4] = Plasma concentration in Sprague-Dawley rat at 2 mg/kg, iv after 1 hr; assay type: ADME, organism-based; parameters: dose 2 mg/kg, route intravenous; procedure, shortened: as §1
[5] = Plasma concentration in Sprague-Dawley rat at 10 mg/kg, po after 8 hrs; assay type: ADME, organism-based; parameters: dose 10 mg/kg, route oral; procedure, shortened: as §1
[6] = Plasma concentration in Sprague-Dawley rat at 2 mg/kg, iv after 2 hrs; assay type: ADME, organism-based; parameters: dose 2 mg/kg, route intravenous; procedure, shortened: as §1
[7] = Plasma concentration in Sprague-Dawley rat at 10 mg/kg, po after 2 hrs; assay type: ADME, organism-based; parameters: dose 10 mg/kg, route oral; procedure, shortened: as §1
MT4 = test: Cytotoxicity against human MT4 cells by LTR-luciferase assay; assay type: functional
Procedure, shortened: (§2)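 Cytotoxicity was tested in MT4-LTR-Luc and Huh7-CMV-Luc reporter cell lines. Results are given as CC50.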

[8] = Plasma concentration in Sprague-Dawley rat at 2 mg/kg, iv after 0.12 hrs; assay type: ADME, organism-based; parameters: dose 2 mg/kg, route intravenous; procedure, shortened: as §1
[9] = Drug level in Sprague-Dawley rat heart at 10 mg/kg, po after 8 hrs; assay type: ADME, organism-based; parameters: dose 10 mg/kg, route oral; procedure, shortened: as §1
Rattus norvegicus [10] = test: AUC (0 to infinity) in Sprague-Dawley rat at 2 mg/kg, iv; assay type: ADME, organism-based, Plasma; parameters: time infinity, dose 2 mg/kg, route intravenous; conditions: in vivo; procedure, shortened: as §1
[11] = AUC (0 to infinity) in Sprague-Dawley rat at 10 mg/kg, po; assay type: ADME, organism-based; parameters: time infinity, dose 10 mg/kg, route oral; conditions: plasma; procedure, shortened: as §1
[12] = Drug level in Sprague-Dawley rat liver at 2 mg/kg, iv after 8 hrs; assay type: ADME, organism-based; parameters: dose 2 mg/kg, route intravenous; conditions: read-out: Drug uptake; procedure, shortened: as §1
[13] = Drug level in Sprague-Dawley rat heart at 2 mg/kg, iv after 8 hrs; assay type: ADME, organism-based; parameters: dose 2 mg/kg, route intravenous; conditions: read-out: Drug uptake; procedure, shortened: as §1
[14] = Permeability from apical to basolateral side of human Caco-2 cells; assay type: ADME, cell-based
[15] = Cmax in Sprague-Dawley rat at 10 mg/kg, po; assay type: ADME, organism-based; parameters: dose 10 mg/kg, route oral; conditions: in vivo; procedure, shortened: as §1
[16] = Plasma concentration in Sprague-Dawley rat at 10 mg/kg, po after 1 hr; assay type: ADME, organism-based; parameters: dose 10 mg/kg, route oral; procedure, shortened: as §1
[17] = Plasma concentration in Sprague-Dawley rat at 10 mg/kg, po after 4 hrs; assay type: ADME, organism-based; parameters: dose 10 mg/kg, route oral; procedure, shortened: as §1
[18] = AUC (0 to 8 hrs) in Sprague-Dawley rat at 10 mg/kg, po; assay type: ADME, organism-based; parameters: time < 8 hr, dose 10 mg/kg, route oral; conditions: plasma; procedure, shortened: as §1
[19] = AUC (0 to 8 hrs) in Sprague-Dawley rat at 2 mg/kg, iv; assay type: ADME, organism-based; parameters: time < 8 hr, dose 2 mg/kg, route intravenous; conditions: plasma; procedure, shortened: as §1
[20] = Half life (2 to 8 hrs) in Sprague-Dawley rat at 10 mg/kg, po; assay type: ADME, organism-based; parameters: dose 10 mg/kg, route oral; conditions: in vivo; procedure, shortened: as §1
[21] = Plasma concentration in Sprague-Dawley rat at 2 mg/kg, iv after 8 hrs; assay type: ADME, organism-based; parameters: dose 2 mg/kg, route intravenous; procedure, shortened: as §1
Huh-7 = test: Cytotoxicity against human HuH7 cells by CMV-luciferase assay; assay type: functional; procedure, shortened: as §2
Rattus norvegicus [22] = test: Clearance in Sprague-Dawley rat at 2 mg/kg, iv; assay type: ADME, organism-based; parameters: dose 2 mg/kg, route intravenous; conditions: in vivo; procedure, shortened: as §1
[23] = Drug level in Sprague-Dawley rat liver at 10 mg/kg, po after 8 hrs; assay type: ADME, organism-based; parameters: dose 10 mg/kg, route oral; conditions: read-out: Drug uptake; procedure, shortened: as §1
[24] = Oral bioavailability in Sprague-Dawley rat at 10 mg/kg, po; assay type: ADME, organism-based; conditions: in vivo; procedure, shortened: as §1
[25] = Plasma concentration in Sprague-Dawley rat at 10 mg/kg, po after 0.5 hrs; assay type: ADME, organism-based; parameters: dose 10 mg/kg, route oral; procedure, shortened: as §1
[26] = Volume of distribution in steady state in Sprague-Dawley rat at 2 mg/kg, iv; assay type: ADME, organism-based; parameters: dose 2 mg/kg, route intravenous; conditions: in vivo, read-out: Vdss; procedure, shortened: as §1
[27] = Half life (2 to 8 hrs) in Sprague-Dawley rat at 2 mg/kg, iv; assay type: ADME, organism-based; parameters: dose 2 mg/kg, route intravenous; conditions: in vivo
[28] = Plasma concentration in Sprague-Dawley rat at 2 mg/kg, iv after 0.33 hrs; assay type: ADME, organism-based; parameters: dose 2 mg/kg, route intravenous; procedure, shortened: as §1
[29] = Plasma concentration in Sprague-Dawley rat at 2 mg/kg, iv after 4 hrs; assay type: ADME, organism-based; parameters: dose 2 mg/kg, route intravenous; procedure, shortened: as §1

## COc1ccc2c(O[C@@H]3C[C@H]4C(=O)N[C@]5(C(=O)NS(=O)(=O)C6CC6)C[C@H]5/C=C\CCCCCCC(=O)N4C3)cc(-c3cscn3)nc2c1
[1]
  Ki: 0.5 nM
Hepatitis C virus
  EC50: 3.97 nM

## COc1ccc2c(O[C@@H]3C[C@H]4C(=O)N[C@]5(C(=O)O)C[C@H]5/C=C\CCCCCCC(=O)N4C3)cc(-c3csc(NC(C)C)n3)nc2c1
[1]
  Ki: 46 nM
Hepatitis C virus
  EC50: 1980 nM

## COc1ccc2c(O[C@@H]3C[C@H]4C(=O)N[C@]5(C(=O)NS(=O)(=O)C6CC6)C[C@H]5/C=C\CCCCCCC(=O)N4C3)cc(-c3csc(NC(C)C)n3)nc2c1
[2]
  metabolized at 0.25 h, 5 µM: 91.5%
[1]
  Ki: 0.9 nM
Hepatitis C virus
  EC50: 20.4 nM

## COc1ccc2c(O[C@@H]3C[C@H]4C(=O)N[C@]5(C(=O)NS(=O)(=O)C6CC6)C[C@H]5/C=C\CCCCCC(=O)N4C3)cc(-c3nc(C(C)C)cs3)nc2c1
[2]
  metabolized at 0.25 h, 5 µM: 82.4%
[1]
  Ki: 0.4 nM
Hepatitis C virus
  EC50: 23.9 nM

## COc1ccc2c(O[C@@H]3C[C@H]4C(=O)N[C@]5(C(=O)NS(=O)(=O)C6CC6)C[C@H]5/C=C\CCCCCCC(=O)N4C3)cc(-c3nccs3)nc2c1Br
[2]
  metabolized at 0.25 h, 5 µM: 100%
[1]
  Ki: 0.1 nM
Hepatitis C virus
  EC50: 1.9 nM

## COc1ccc2c(O[C@@H]3C[C@H]4C(=O)N[C@]5(C(=O)NS(=O)(=O)C6(C)CC6)C[C@H]5/C=C\CCCCCC(=O)N4C3)cc(-c3nc(C(C)C)cs3)nc2c1Cl
[3]
  Tmax: 0.75 h
[4]
  concentration at 1 h: 449 ng/mL
[5]
  concentration at 8 h: 133 ng/mL
[6]
  concentration at 2 h: 290 ng/mL
[7]
  concentration at 2 h: 632 ng/mL
[2]
  metabolized at 0.25 h, 5 µM: 42.6%
MT4
  CC50: > 20000 nM
[8]
  concentration at 0.12 h: 1500 ng/mL
[9]
  concentration at 8 h: 35.8 ng/g
Rattus norvegicus [10]
  AUC: 2154 ng·h/mL
[1]
  Ki: 0.2 nM
[11]
  AUC(0-inf): 3610 ng·h/mL
[12]
  concentration at 8 h: 3660 ng/g
[13]
  concentration at 8 h: 15.1 ng/g
[14]
  Papp A→B: 11.1 ×10⁻⁶ cm/s
[15]
  Cmax: 715 ng/mL
[16]
  concentration at 1 h: 693 ng/mL
[17]
  concentration at 4 h: 363 ng/mL
[18]
  AUC(0-t) at 8 h: 3070 ng·h/mL
[19]
  AUC(0-t) at 8 h: 1960 ng·h/mL
[20]
  half-life: 2.73 h
[21]
  concentration at 8 h: 53 ng/mL
Huh-7
  CC50: > 20000 nM
Rattus norvegicus [22]
  CL: 65.7 mL/min/kg
[23]
  concentration at 8 h: 7660 ng/g
[24]
  bioavailability: 31%
[25]
  concentration at 0.5 h: 698 ng/mL
[26]
  Vd: 2.75 L/kg
[27]
  half-life: 2.49 h
[28]
  concentration at 0.33 h: 708 ng/mL
[29]
  concentration at 4 h: 139 ng/mL
Hepatitis C virus
  EC50: 3.76 nM

## COc1ccc2c(O[C@@H]3C[C@H]4C(=O)N[C@]5(C(=O)O)C[C@H]5/C=C\CCCCC[C@H](NC(=O)OC5CCCC5)C(=O)N4C3)cc(-c3csc(NC(C)C)n3)nc2c1 [CILUPREVIR]
[2]
  metabolized at 0.25 h, 5 µM: 28.5%
[1]
  Ki: 0.3 nM
Hepatitis C virus
  EC50: 1.63 nM

## COc1ccc2c(O[C@@H]3C[C@H]4C(=O)N[C@]5(C(=O)NS(=O)(=O)C6CC6)C[C@H]5/C=C\CCCCCCC(=O)N4C3)cc(-c3nccs3)nc2c1
[2]
  metabolized at 0.25 h, 5 µM: 100%
[1]
  Ki: 1 nM
Hepatitis C virus
  EC50: 16.8 nM

## COc1ccc2c(O[C@@H]3C[C@H]4C(=O)N[C@]5(C(=O)NS(=O)(=O)C6CC6)C[C@H]5/C=C\CCCCCC(=O)N4C3)cc(-c3nc(C(C)C)cs3)nc2c1C
[2]
  metabolized at 0.25 h, 5 µM: 50.2%
[1]
  Ki: 0.2 nM
Hepatitis C virus
  EC50: 3.55 nM

## COc1ccc2c(O[C@@H]3C[C@H]4C(=O)N[C@]5(C(=O)NS(=O)(=O)C6CC6)C[C@H]5/C=C\CCCCCCC(=O)N4C3)cc(-c3nc(C(C)C)cs3)nc2c1
[2]
  metabolized at 0.25 h, 5 µM: 98%
[1]
  Ki: 0.65 nM
Hepatitis C virus
  EC50: 18 nM

## COc1ccc2c(O[C@@H]3C[C@H]4C(=O)N[C@]5(C(=O)NS(=O)(=O)C6(C)CC6)C[C@H]5/C=C\CCCCCC(=O)N4C3)cc(-c3nc(C(C)C)cs3)nc2c1C
[2]
  metabolized at 0.25 h, 5 µM: 28.8%
[1]
  Ki: 0.4 nM
Hepatitis C virus
  EC50: 14.1 nM

## COc1ccc2c(O[C@@H]3C[C@H]4C(=O)N[C@]5(C(=O)NS(=O)(=O)C6CC6)C[C@H]5/C=C\CCCCCCC(=O)N4C3)cc(-c3nccs3)nc2c1C
[2]
  metabolized at 0.25 h, 5 µM: 98.4%
[1]
  Ki: 0.5 nM
Hepatitis C virus
  EC50: 4.37 nM

## COc1ccc2c(O[C@@H]3C[C@H]4C(=O)N[C@]5(C(=O)NS(=O)(=O)C6CC6)C[C@H]5/C=C\CCCCCCC(=O)N4C3)cc(-c3nc(C(C)C)cs3)nc2c1C
[1]
  Ki: 2.8 nM
Hepatitis C virus
  EC50: 5.84 nM

## COc1ccc2c(O[C@@H]3C[C@H]4C(=O)N[C@]5(C(=O)NS(=O)(=O)C6CC6)C[C@H]5/C=C\CCCCCC(=O)N4C3)cc(-c3nc(C(C)C)cs3)nc2c1Cl
[1]
  Ki: 0.4 nM
Hepatitis C virus
  EC50: 11.7 nM

## COc1ccc2c(O[C@@H]3C[C@H]4C(=O)N[C@]5(C(=O)O)C[C@H]5/C=C\CCCCCCC(=O)N4C3)cc(-c3nc(C(C)C)cs3)nc2c1
[1]
  Ki: 18 nM
Hepatitis C virus
  EC50: 5040 nM
